HTRA1 inh: inhibitors of human serine peptidase HTRA1; Q92743; recombinant HTRA1, FP-rhodamine activity-based probe, fluorescence polarization; inhibition, % at 5.96 µM; 0.5% of 340,000 active; AID 504803; in the data active = inhibition above about 36%;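 note: 0% = enzyme with DMSO and 100% = wells lacking enzyme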
Tn6 DDE FP: DD(E)-Tn6 binding inhibition, primary FP screen | inhibition, % at 8.3 µM | 0.21% of 370,000 active | Fibrin DD(E) TRITC-Tn6 fluorescence polarization displacement | P02675;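 active = inhibition above a per-campaign cutoff: mean of compounds within control limits plus 3 SD, cut at about 15% in these data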;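 note: 0% = median of all compound wells on the plate and 100% = blocking peptide control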
ABHD4 inh: inhibits mouse alpha/beta hydrolase domain 4; Q8VD66; purified mABHD4, FP-Rh probe fluorescence polarization; inhibition, % at 8.92 µM; 0.54% of 370,000 active; AID 720543;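 active = inhibition exceeding the mean over every tested compound plus 3 SD, cut at about 30% in these data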;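 note: 0% = plate median of compound wells and 100% = S159A mutant with DMSO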
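system = mouse ABHD4 enzyme, wild type | medium = HEPES pH 7.0, NaCl, Pluronic buffer | also added = FP-Rh probe | incubation = Enzyme–compound pre-incubation 45 min, then probe 60 min, both 25 °C | technique = fluorescence polarization, excitation 525 nm, emission 598 nm, BODIPY TMR filters | controls = S159A mutant high control, sample median low control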
SIAE primary: inhibitors of human sialic acid acetylesterase SIAE; SIAE FP-Rh probe binding, fluorescence polarization; inhibition, % at 9.66 µM; 0.69% of 370,000 active; AID 1053197;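 active = inhibition above a cutoff: mean of compounds within the control limits plus 3 SD of those, cut at about 17% in these data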;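 note: 0% = plate median of compound wells and 100% = probe without SIAE protein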
Target sequence (Q9HAT2 whole entry, looked up): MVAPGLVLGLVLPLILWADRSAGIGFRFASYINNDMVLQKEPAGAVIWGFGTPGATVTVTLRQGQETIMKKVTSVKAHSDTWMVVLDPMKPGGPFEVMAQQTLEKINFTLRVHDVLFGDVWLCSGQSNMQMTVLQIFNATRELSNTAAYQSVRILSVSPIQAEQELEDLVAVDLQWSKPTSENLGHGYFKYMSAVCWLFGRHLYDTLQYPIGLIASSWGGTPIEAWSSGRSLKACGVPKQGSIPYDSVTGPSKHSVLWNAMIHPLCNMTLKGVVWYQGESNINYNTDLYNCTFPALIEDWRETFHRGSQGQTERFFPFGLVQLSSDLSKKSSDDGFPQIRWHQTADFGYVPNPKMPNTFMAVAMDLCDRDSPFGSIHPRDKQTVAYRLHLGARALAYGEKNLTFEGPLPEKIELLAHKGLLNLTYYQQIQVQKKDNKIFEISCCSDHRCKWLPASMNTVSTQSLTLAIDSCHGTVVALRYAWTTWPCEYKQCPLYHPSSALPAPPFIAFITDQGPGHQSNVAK
Tn7 DDE FP: DD(E)-Tn7 binding inhibition, primary FP screen; FP displacement of FITC-Tn7 peptide from fibrin DD(E); 0% = median of compound wells per plate; inhibition, % at 8.3 µM; 0.13% of 370,000 active;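 active = inhibition above the mean of compounds falling within the control limits plus 3 SD of them, cut at about 14% in these data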;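 note: 0% = plate median of compound wells and 100% = 10 µM Aha-Tn7 peptide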
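Assay system: human fibrin DD(E). Input: DD(E) 2 µM final. Medium: Tris buffer with calcium and detergent, pH 7.8. Compound dosing: single point at 8.3 µM. Timing: 10 min plus 3 h, room temperature. Technique: fluorescence polarization of the labelled Tn7 tracer. Read-out: percent inhibition. Replicates: singlicate testing.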
TCR-CD3 inh: blocks the human TCR-CD3 interaction | TAMRA-labeled TCR probe fluorescence, biochemical | inhibition, % at 9.4 µM | 0.37% of 360,000 active | AID 651800; in the data active = inhibition above about 19%;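 note: recombinant mutant TCR 2C K166C tagged with TAMRA read by polarization; 0% = receptor in buffer alone and 100% = receptor with positive control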
Tn6 DDE ctr: counter-screen hit for Tn6 peptide-fibrin DD(E) binding disruption; shares compounds with Tn6 DDE FP; TRITC-Tn6 fluorescence polarization displacement; 0% = median of compound wells, not DMSO; inhibition, % at 8.3 µM; 2% of 680 active;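 active = inhibition above the mean of test compounds lying between the control limits plus 3 SD of those, cut at about 14% in these data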;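 note: 0% = median of compound wells and 100% = wells with Aha-Tn7 blocking peptide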
DDE Tn6 confirm: DD(E)-Tn6 binding inhibition, FP confirmation. shares compounds with Tn6 DDE FP. FP displacement of TRITC-Tn6 peptide from DD(E); 0% = per-plate median of test wells. inhibition, % at 8.3 µM. 10% of 680 active;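 active = inhibition above the mean of compounds lying within the control limits plus 3 SD, cut at about 16% in these data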;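 note: 100% = high control wells holding a competing inhibitor peptide at 10 µM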
ABHD4 confirm: confirmation of mouse ABHD4 inhibitors; shares compounds with ABHD4 inh; purified mABHD4, FP-Rh probe fluorescence polarization; inhibition, % at 8.92 µM; 55% of 1,800 active; AID 720658;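 active = mean inhibition across replicates above the hit cutoff set in the primary screen, cut at about 30% in these data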;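 note: 0% = wild-type ABHD4 with DMSO and 100% = catalytically dead S159A mutant with DMSO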
SIAE inh conf: human SIAE inhibition, confirmation | shares compounds with SIAE primary | SIAE FP-Rh activity-based probe, fluorescence polarization | inhibition, % at 9.66 µM | 13% of 2,300 active;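 active = mean inhibition of the replicates above the hit cutoff set in the primary screen, cut at about 17% in these data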;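 note: 0% = SIAE with DMSO and probe and 100% = probe without SIAE; inhibitors lower polarization as more probe stays unbound to SIAE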
Numbers without * were called inactive. A selection: hits, their analogues and other compounds. The true share with any hit is near 1.8%.

What do the screens show for `CC1N(C)c2cc(NC(=O)c3ccco3)ccc2C1(C)C` (stereo not drawn)?
HTRA1 inh: -277; Tn6 DDE FP: active; ABHD4 inh: -270; SIAE primary: -407; Tn7 DDE FP: -20; TCR-CD3 inh: -160; Tn6 DDE ctr: 2; DDE Tn6 confirm: 5

What do the screens show for `COC(=O)N/N=C\c1cc2c(cc1Br)OCO2`?
HTRA1 inh: 4; Tn6 DDE FP: 17*; ABHD4 inh: 1; SIAE primary: 1; Tn7 DDE FP: 1; TCR-CD3 inh: 12; Tn6 DDE ctr: 4; DDE Tn6 confirm: -8

What do the screens show for `CC(=O)Oc1cccc2c1C(=O)c1c(OC(C)=O)cc(C(=O)O)cc1C2=O`?
HTRA1 inh: 2; Tn6 DDE FP: 16*; ABHD4 inh: 48*; SIAE primary: 4; Tn7 DDE FP: 8; TCR-CD3 inh: -4; Tn6 DDE ctr: 5; DDE Tn6 confirm: 2; ABHD4 confirm: 18

Results for COc1ccccc1N(O)C1CC(=O)N(c2ccc(Br)cc2)C1=O (stereo not drawn) ?
HTRA1 inh: 11; Tn6 DDE FP: 5; ABHD4 inh: 34*; SIAE primary: 20*; Tn7 DDE FP: 3; TCR-CD3 inh: 0; ABHD4 confirm: 28; SIAE inh conf: 9

What do the screens show for `O=C(N[C@H]1C/C=C\C[C@H](CC(=O)N(CCO)Cc2ccccc2)C(=O)NC[C@H](c2ccccc2)OC1=O)OCC1c2ccccc2-c2ccccc21`?
HTRA1 inh: -4

Results for c1ccc2c(c1)CCN(C1=Nc3cccc4cccc1c34)C2 ?
HTRA1 inh: 17; Tn6 DDE FP: 18*; ABHD4 inh: 9; SIAE primary: 30*; Tn7 DDE FP: -4; TCR-CD3 inh: 6; Tn6 DDE ctr: -7; DDE Tn6 confirm: 63*; SIAE inh conf: 1

Results for O=C(NCCOc1ccccc1)C1Nc2ccc(OC(F)(F)F)cc2C2C=CCC12 (stereo not drawn) ?
HTRA1 inh: 13; Tn6 DDE FP: 8; ABHD4 inh: 3; SIAE primary: 6; Tn7 DDE FP: 3; TCR-CD3 inh: 4

How did O=C(CCc1c[nH]c2ccccc12)NCc1cccc(Cl)c1 do in these assays?
HTRA1 inh: 2; Tn6 DDE FP: 0; ABHD4 inh: -9; SIAE primary: 3; Tn7 DDE FP: 9; TCR-CD3 inh: -7

How did CN(C)c1cccc(O)c1 do in these assays?
HTRA1 inh: 16; Tn6 DDE FP: 34*; ABHD4 inh: 51*; SIAE primary: 4; Tn7 DDE FP: -4; TCR-CD3 inh: 14; Tn6 DDE ctr: 0; DDE Tn6 confirm: 3; ABHD4 confirm: 5

How did O=C(NNc1nc2ccccc2o1)c1ccccc1 do in these assays?
Tn6 DDE FP: 2; ABHD4 inh: 6; SIAE primary: 18*; Tn7 DDE FP: 12; TCR-CD3 inh: 7; SIAE inh conf: 0

How did Cc1[nH]n(-c2ccccc2)c(=O)c1N=Nc1ccccc1C(=O)O do in these assays?
HTRA1 inh: -4; Tn6 DDE FP: -4; ABHD4 inh: 19; SIAE primary: 3; Tn7 DDE FP: -5; TCR-CD3 inh: 4

What do the screens show for `CCCCn1c(N)c(N(CCOC)C(=O)CCS(=O)(=O)c2ccc(Cl)cc2)c(=O)[nH]c1=O`?
HTRA1 inh: -4; Tn6 DDE FP: 7; ABHD4 inh: 0; SIAE primary: 3; Tn7 DDE FP: -1; TCR-CD3 inh: 2

What do the screens show for `CCCCC#Cc1ccc(C(=O)NNC(=O)Nc2ccccc2)o1`?
HTRA1 inh: 1; Tn6 DDE FP: -3; ABHD4 inh: 4; SIAE primary: 1; Tn7 DDE FP: 1; TCR-CD3 inh: -9

How did C=C[C@H](Cc1ccccc1)N(Cc1ccccc1)S(=O)(=O)N(Cc1ccccc1)[C@H](C=C)Cc1ccccc1 do in these assays?
HTRA1 inh: -9; Tn6 DDE FP: 3; ABHD4 inh: 1; SIAE primary: 13; Tn7 DDE FP: 10; TCR-CD3 inh: -2

Results for CCOc1cc(/C=N\NC(=O)c2ccc(NC(=O)C(C)(C)C)cc2)ccc1OC(=O)c1ccc(C)cc1 ?
HTRA1 inh: -11; Tn6 DDE FP: 0; ABHD4 inh: -4; SIAE primary: 0; Tn7 DDE FP: 1; TCR-CD3 inh: 0

Results for Cc1cccn2c(CNCCSc3nccn3C)c(C(=O)N3CCCCC3)nc12 ?
HTRA1 inh: -1; Tn6 DDE FP: 2; ABHD4 inh: 35*; SIAE primary: -8; Tn7 DDE FP: -6; TCR-CD3 inh: 8; ABHD4 confirm: -6

Results for CC[C@@H](OP(=O)(O)[C@@H](C)N)C(=O)O ?
Tn6 DDE FP: 5; ABHD4 inh: 5; SIAE primary: -3; Tn7 DDE FP: 2

How did O=C(Cn1cnc2c(NCc3ccccc3)ncnc21)NCCCc1ccccc1 do in these assays?
HTRA1 inh: 0; Tn6 DDE FP: 1; ABHD4 inh: -8; SIAE primary: 0; Tn7 DDE FP: 4; TCR-CD3 inh: -10

How did COc1ccccc1NC(=O)OCCCN1CCC2(CCC(C)CC2)C1=O (stereo not drawn) do in these assays?
Tn6 DDE FP: 1; ABHD4 inh: 2; SIAE primary: 10; Tn7 DDE FP: 2

Results for C=C(C)C(=O)Oc1ccc(N=Nc2ccc(C)cc2)ccc1=O ?
Tn6 DDE FP: -1; ABHD4 inh: 50*; SIAE primary: 18*; Tn7 DDE FP: 3; TCR-CD3 inh: 9; ABHD4 confirm: 59*; SIAE inh conf: 6

What do the screens show for `O=C(Nc1ccc(Br)cc1)Nc1ccccc1Cl`?
HTRA1 inh: -5; Tn6 DDE FP: -2; ABHD4 inh: -16; SIAE primary: 1; Tn7 DDE FP: 1; TCR-CD3 inh: -1

Results for COc1ccccc1CNc1nc(Nc2cccc(-c3cnco3)c2)c2sccc2n1 ?
Tn6 DDE FP: -4; ABHD4 inh: -11; SIAE primary: 4; Tn7 DDE FP: 6; TCR-CD3 inh: 1

Source: PubChem
